One block for each compound: values may come before it. Calls of active or inactive are those of the source. The calls are words filed in the database; no cut-off is given here.
Experiments:
[1] = Resistance index, ratio of IC50 for ring stage chloroquine-resistant Plasmodium falciparum Dd2 to IC50 for ring stage chloroquine-sensitive Plasmodium falciparum 3D7; type: functional
Plasmodium falciparum [2] = assay: Antimalarial activity against ring stage chloroquine-sensitive Plasmodium falciparum 3D7 infected in human O positive erythrocytes after 48 hrs by SYBR green 1 fluorescence assay; type: functional, organism-based; details: 3D7, 48 h
In short: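 P. falciparum 3D7 in O+ human erythrocytes in complete RPMI with Albumax at 37 °C under 5% O2/5% CO2. Culture was sorbitol-synchronized to rings and plated at 2% hematocrit, 1% parasitemia. Drug range was 0–100 μM with 0.4% final DMSO, in triplicate. After 48 h, SYBR Green I fluorescence was read (ex 497/em 520 nm). IC50 was taken by visual matching of 50% growth inhibition.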

[3] = Therapeutic index, ratio of IC50 for […] cells to IC50 for ring stage chloroquine-sensitive Plasmodium falciparum 3D7; type: cell-based; details: mouse, read-out: Ratio IC50
In short: (§1)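 HeLa or L929 fibroblasts were seeded at 10^4 cells per well in RPMI with 10% FBS, left overnight, then exposed 24 h at 37 °C, 5% CO2. MTT was added for 3 h; formazan was dissolved in DMSO and read at 570 nm. IC50 came from dose–response curves. Index = IC50(mammalian)/IC50(Pf 3D7, SYBR Green assay).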

[4] = Therapeutic index, ratio of IC50 for human HeLa cells to IC50 for ring stage chloroquine-sensitive Plasmodium falciparum 3D7; type: cell-based; details: read-out: Ratio IC50; in short: as §1
[5] = Resistance index, ratio of IC50 for ring stage chloroquine-resistant Plasmodium falciparum INDO to IC50 for ring stage chloroquine-sensitive Plasmodium falciparum 3D7; type: functional
Plasmodium falciparum [6] = assay: Antimalarial activity against ring stage chloroquine-resistant Plasmodium falciparum INDO infected in human O positive erythrocytes after 48 hrs by SYBR green 1 fluorescence assay; type: functional, organism-based
In short: (§2)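 Ring-stage cultures were sorbitol-synchronized in O+ human erythrocytes in RPMI 1640 with 0.5% Albumax, hypoxanthine and gentamicin, then plated at 2% hematocrit and 1% parasitemia. Drugs were tested at 0–100 μM (final DMSO 0.4%) in triplicate for 48 h at 37 °C under 5% O2/5% CO2/90% N2. Read-out was SYBR Green I (ex 497/em 520 nm). IC50 was read visually as 50% growth inhibition, with chloroquine as control.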

Plasmodium falciparum [7] = assay: Antimalarial activity against ring stage chloroquine-resistant Plasmodium falciparum Dd2 infected in human O positive erythrocytes after 48 hrs by SYBR green 1 fluorescence assay; type: functional, organism-based; details: Dd2, 48 h; in short: as §2
[8] = Inhibition of Plasmodium falciparum falcipain-2 using benzyloxycarbonyl-Phe-Arg-7-amino-4-methyl coumarin hydrochloride as substrate preincubated for 10 mins prior substrate addition by fluorimetric assay
In short: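 Recombinant falcipain-2 (2 μg) was preincubated 10 min at room temperature with or without compound, in triplicate. Buffer was 100 mM sodium acetate pH 5.5 with 10 mM DTT and 1% final DMSO. Z-Phe-Arg-AMC was then added at 10 μM final. AMC release was read at ex 355/em 460 nm. IC50 was taken by visual matching of 50% inhibition.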

Plasmodium falciparum [9] = assay: Induction of apoptosis in ring stage chloroquine-sensitive Plasmodium falciparum 3D7 assessed as disruption of mitochondrial membrane potential at 6 uM by JC-1 staining; type: functional, organism-based
In short: (§3)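 3D7 ring cultures were treated 24, 42 or 48 h, and trophozoite cultures 18 or 24 h. Parasites were stained with JC-1 for 20 min at 37 °C and viewed as wet mounts by fluorescence microscopy. Red-orange aggregate signal (590 nm) indicates intact ΔΨm; green monomer signal (525 nm) indicates dissipation.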

Plasmodium falciparum [10] = assay: Growth inhibition of chloroquine-sensitive Plasmodium falciparum 3D7 schizonts at 6 uM treated for 8 hrs following washout incubated for 48 hrs in drug free medium by SYBR green 1-based fluorescence assay; type: functional, organism-based
In short: (§4)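 Stage-specific exposure of synchronized 3D7: rings 48 h, trophozoites 24 h, schizonts 8 h. Drug was removed by media wash and cultures grew 48 h drug-free, in a separate triplicate set. Growth was read by SYBR Green I fluorescence and expressed as percent inhibition relative to drug-free control.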

Plasmodium falciparum [11] = assay: Induction of apoptosis in chloroquine-sensitive Plasmodium falciparum 3D7 trophozoites assessed as chromatin condensation at 6 uM at 18 hrs by Hoechst 33342 staining; type: functional, organism-based
In short: (§5)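 3D7 trophozoite cultures were treated 18 or 24 h, and ring cultures 24, 42 or 48 h. Parasites were stained with Hoechst 33342 for 10 min at room temperature, washed with PBS, and smeared. Condensed or fragmented chromatin (blue, 460 nm) was viewed by fluorescence microscopy.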

Plasmodium falciparum [12] = assay: Growth inhibition of chloroquine-sensitive Plasmodium falciparum 3D7 schizonts at 6 uM treated for 8 hrs following washout incubated for 48 hrs in drug free medium by Giemsa staining; type: functional, organism-based
In short: (§6)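 Highly synchronized 3D7 cultures were exposed by stage: rings 48 h, trophozoites 24 h, schizonts 8 h. After a media wash, cultures grew 48 h in drug-free complete RPMI, in triplicate. Giemsa smears were read by counting 3000 cells per stage; pycnotic parasites were scored nonviable. Inhibition is percent of drug-free control.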

Plasmodium falciparum [13] = assay: Growth inhibition of chloroquine-sensitive Plasmodium falciparum 3D7 trophozoites at 6 uM treated for 24 hrs following washout incubated for 48 hrs in drug free medium by Giemsa staining; type: functional, organism-based; in short: as §6
Plasmodium falciparum [14] = assay: Antimalarial activity against chloroquine-sensitive Plasmodium falciparum 3D7 assessed as inhibition of schizonts growth at 6 uM treated for 8 hrs followed by washout measured after 48 hrs by Giemsa staining; type: functional, organism-based
In short: (§7)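 Highly synchronized 3D7 schizonts were exposed to drug for 8 h under normal culture conditions, alongside untreated controls. After a media wash, cultures were incubated for 48 h with or without drug. Giemsa-stained thin smears were examined microscopically for parasitemia and stage, and compared with control.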

Plasmodium falciparum [15] = assay: Reduction in parasitemia of ring stage chloroquine-sensitive Plasmodium falciparum 3D7 at 6 uM after 48 hrs by Giemsa staining; type: functional, organism-based
Plasmodium falciparum [16] = assay: Growth inhibition of chloroquine-sensitive Plasmodium falciparum 3D7 trophozoites at 6 uM treated for 18 hrs followed by washout measured after 54 hrs by Giemsa staining; type: functional, organism-based
Plasmodium falciparum [17] = assay: Inhibition of RBC invasion of chloroquine-sensitive Plasmodium falciparum 3D7 schizonts at 6 uM treated for 8 hrs followed by washout measured after 48 hrs by Giemsa staining; type: functional, organism-based; in short: as §7
Plasmodium falciparum [18] = assay: Induction of apoptosis in chloroquine-sensitive Plasmodium falciparum 3D7 trophozoites assessed as nuclear condensation at 6 uM at 24 hrs by Giemsa staining; type: functional, organism-based
Plasmodium falciparum [19] = assay: Induction of internucleosomal fragmentation in chloroquine-sensitive Plasmodium falciparum 3D7 trophozoites at 6 uM at 24 hrs by Hoechst 33342 staining; type: functional, organism-based; in short: as §5
Plasmodium falciparum [20] = assay: Induction of apoptosis in ring stage chloroquine-sensitive Plasmodium falciparum 3D7 assessed as chromatin fragmentation at 6 uM at 18 hrs by Hoechst 33342 staining; type: functional, organism-based
Plasmodium falciparum [21] = assay: Induction of apoptosis in ring stage chloroquine-sensitive Plasmodium falciparum 3D7 assessed as chromatin condensation at 6 uM at 18 hrs by Hoechst 33342 staining; type: functional, organism-based
Plasmodium falciparum [22] = assay: Induction of apoptosis in ring stage chloroquine-sensitive Plasmodium falciparum 3D7 assessed as nuclear condensation at 6 uM at 24 hrs by Giemsa staining; type: functional, organism-based
Plasmodium falciparum [23] = assay: Antimalarial activity against chloroquine-sensitive Plasmodium falciparum 3D7 assessed as merozoites egress at 6 uM treated for 8 hrs followed by washout measured after 48 hrs by Giemsa staining; type: functional, organism-based; in short: as §7
Plasmodium falciparum [24] = assay: Induction of apoptosis in chloroquine-sensitive Plasmodium falciparum 3D7 trophozoites assessed as chromatin fragmentation at 6 uM at 18 hrs by Hoechst 33342 staining; type: functional, organism-based; in short: as §5
Plasmodium falciparum [25] = assay: Reduction in parasitemia of chloroquine-sensitive Plasmodium falciparum 3D7 trophozoites at 6 uM after 48 hrs by Giemsa staining; type: functional, organism-based
Plasmodium falciparum [26] = assay: Growth inhibition of chloroquine-sensitive Plasmodium falciparum 3D7 trophozoites at 6 uM treated for 24 hrs following washout incubated for 48 hrs in drug free medium by SYBR green 1-based fluorescence assay; type: functional, organism-based; in short: as §4
Plasmodium falciparum [27] = assay: Induction of internucleosomal fragmentation in ring stage chloroquine-sensitive Plasmodium falciparum 3D7 at 6 uM at 24 hrs by Hoechst 33342 staining; type: functional, organism-based; in short: as §5
Plasmodium falciparum [28] = assay: Growth inhibition of ring stage chloroquine-sensitive Plasmodium falciparum 3D7 at 6 uM treated for 48 hrs following washout incubated for 48 hrs in drug free medium by SYBR green 1-based fluorescence assay; type: functional, organism-based; in short: as §4
Plasmodium falciparum [29] = assay: Growth inhibition of ring stage chloroquine-sensitive Plasmodium falciparum 3D7 at 6 uM treated for 48 hrs followed by washout measured after 48 hrs by Giemsa staining; type: functional, organism-based; in short: as §6
Plasmodium falciparum [30] = assay: Induction of apoptosis in chloroquine-sensitive Plasmodium falciparum 3D7 trophozoites assessed as disruption of mitochondrial membrane potential at 6 uM by JC-1 staining; type: functional, organism-based; in short: as §3

IC50 (Plasmodium falciparum [2]): 29.5 µM
Structure (SMILES): COc1ccc(/C=C/C(=O)c2ccc(/C=C/c3ccccc3)cc2)cc1OC

IC50 (Plasmodium falciparum [2]): > 100 µM
Structure (SMILES): COc1ccc(/C=C/C(=O)c2ccc(/C=C/c3ccccc3)cc2)cc1

IC50 (Plasmodium falciparum [2]): 50 µM
Structure (SMILES): COc1ccc(C(=O)/C=C/c2ccc(/C=C/c3cc(OC)c(O)c(OC)c3)cc2)cc1

IC50 (Plasmodium falciparum [2]): 15 µM
Structure (SMILES): COc1ccc(/C=C/C(=O)c2ccc(/C=C/c3cc(OC)c(O)c(OC)c3)cc2)cc1

IC50 (Plasmodium falciparum [2]): 11 µM
Structure (SMILES): COc1cc(/C=C/c2ccc(/C=C/c3cc(OC)c(O)c(OC)c3)cc2)cc(OC)c1O

IC50 (Plasmodium falciparum [2]): > 100 µM
Structure (SMILES): COc1ccc(/C=C/c2cc(OC)c(O)c(OC)c2)cc1

Second part, the compound before the results:

Structure (SMILES): COc1cc(OC)c(C(=O)/C=C/c2ccc(/C=C/c3cc(OC)c(O)c(OC)c3)cc2)cc1OC
Ratio IC50 [1]: 0.7 | IC50 (Plasmodium falciparum [2]): 4.3 µM | selectivity ratio [3]: 8.4 | selectivity ratio [4]: > 46.5 | Ratio IC50 [5]: 0.6 | IC50 (Plasmodium falciparum [6]): 2.58 µM | IC50 (Plasmodium falciparum [7]): 3.01 µM | IC50 [8]: 100 µM

Structure (SMILES): O=C(/C=C/c1ccco1)c1ccc(/C=C/c2ccccc2)cc1
IC50 (Plasmodium falciparum [2]): > 100 µM

Structure (SMILES): COc1cc(OC)c(OC)cc1/C=C/C(=O)c1ccc(/C=C/c2cc(OC)c(O)c(OC)c2)cc1
Activity (Plasmodium falciparum [9]): Active | Ratio IC50 [1]: 2.9 | growth inhibition (GI) (Plasmodium falciparum [10]): inactive | Activity (Plasmodium falciparum [11]): Active | growth inhibition (GI) (Plasmodium falciparum [12]): inactive | growth inhibition (GI) (Plasmodium falciparum [13]): Active | growth inhibition (GI) (Plasmodium falciparum [14]): inactive | IC50 (Plasmodium falciparum [2]): 2.2 µM | Activity (Plasmodium falciparum [15]): Active | selectivity ratio [3]: 45.5 | growth inhibition (GI) (Plasmodium falciparum [16]): Active | inhibition (Plasmodium falciparum [17]): inactive | selectivity ratio [4]: 42.3 | Ratio IC50 [5]: 0.64 | Activity (Plasmodium falciparum [18]): Active | Activity (Plasmodium falciparum [19]): Active | Activity (Plasmodium falciparum [20]): Active | IC50 (Plasmodium falciparum [6]): 1.4 µM | IC50 (Plasmodium falciparum [7]): 6.4 µM | Activity (Plasmodium falciparum [21]): Active | Activity (Plasmodium falciparum [22]): Active | inhibition (Plasmodium falciparum [23]): inactive | Activity (Plasmodium falciparum [24]): Active | Activity (Plasmodium falciparum [25]): Active | growth inhibition (GI) (Plasmodium falciparum [26]): Active | Activity (Plasmodium falciparum [27]): inactive | growth inhibition (GI) (Plasmodium falciparum [28]): Active | growth inhibition (GI) (Plasmodium falciparum [29]): Active | IC50 [8]: 37.5 µM | Activity (Plasmodium falciparum [30]): Active

Structure (SMILES): COc1ccc(C(=O)/C=C/c2ccc(/C=C/c3ccc(O)c(OC)c3)cc2)cc1
IC50 (Plasmodium falciparum [2]): 66 µM

Structure (SMILES): O=C(/C=C/c1c[nH]c2ccc(Cl)cc12)c1ccc(/C=C/c2ccccc2)cc1
IC50 (Plasmodium falciparum [2]): 25.6 µM

Structure (SMILES): COc1cc(/C=C/c2ccc(C(=O)/C=C/c3ccc(OC)c(OC)c3OC)cc2)cc(OC)c1O
Ratio IC50 [1]: 1.1 | IC50 (Plasmodium falciparum [2]): 4.9 µM | selectivity ratio [3]: > 43 | selectivity ratio [4]: > 43 | Ratio IC50 [5]: 1.2 | IC50 (Plasmodium falciparum [6]): 5.88 µM | IC50 (Plasmodium falciparum [7]): 5.39 µM | IC50 [8]: 70 µM

Structure (SMILES): COc1cc(OC)c(OC)cc1/C=C/C(=O)c1ccc(/C=C/c2ccc(O)cc2)cc1
IC50 (Plasmodium falciparum [2]): 10 µM

Reference: ChEMBL document CHEMBL1949593, “Stilbene-chalcone hybrids: design, synthesis, and evaluation as a new class of antimalarial scaffolds that trigger cell death through stage specific apoptosis” (J Med Chem, 2012)
